In PMC4233149 (Clinical cancer research : an official journal of the …, 2014):
Where two headings read alike, the source gives them in different places.

Key:
[1] = Plasma pharmacokinetics, QW schedule; format: in vivo, human
Procedure, shortened: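 Plasma was sampled after the first and last weekly oral dose of cycle 1 (90–300mg). Concentrations were analysed non-compartmentally for AUC0-168h, Cmax, C48h […], Tmax and apparent terminal t1/2. Last-day/day-1 ratios were derived for AUC, Cmax and C48h.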

[2] = test system: pThr246 PRAS40; test: PD biomarker in platelet-rich plasma; format: in vivo, human; settings: 60mg QOD, PRP
Procedure, shortened: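 Platelet-rich plasma was collected at baseline and at 3, 6, 24 and 48h on oral 60mg QOD dosing. pThr246 PRAS40 was measured by MSD electrochemiluminescence assay validated to Good Clinical Practice standards. Values were expressed as percent of individual baseline, averaged per timepoint, and compared with baseline by paired t-test.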

[3] = Permeability; format: physicochemical; settings: across physiological pH ranges
[4] = read-out: mean Cmax of the no-observed-adverse-effect-level (NOAEL) dose; dogs, preclinical toxicology studies; cited from earlier work

In the case of `NC1(c2ccc(-c3nc4ccn5c(=O)[nH]nc5c4cc3-c3ccccc3)cc2)CCC1` [MK-2206], the “C48h Last Day / Day1 Ratio (geometric mean)” value (“C48h Last Day / Day1 Ratio” for short) ([1]; 90mg QW) is reported as 1.61, the “Tmax, median (min - max)” value ([1]; 90mg QW, Day 1) is reported as 6.0 (4.0-10.0) h and the “Tmax, median (min - max)” value ([1]; 90mg QW, Last Day of cycle 1) is reported as 4.0 (4.0-4.0) h. The “dose proportionality of AUC and Cmax” value ([1]; 90mg to 300mg QW) was “increased in a dose-proportional manner”, the “decline of plasma concentrations” value ([1]; 90mg, 135mg, 200mg, 250mg and 300mg QW) was “declined in a mono-exponential manner” and the “auto-induction of metabolizing enzymes” value ([1]; 90mg-300mg QW, cycle 1) was “no auto-induction of MK-2206 metabolizing enzymes”. The “AUC0-168h Last Day / Day1 Ratio (geometric mean)” value ([1]; 135mg QW) was 1.91, the “C48h Last Day / Day1 Ratio” value ([1]; 135mg QW) was 1.86 and the “Cmax Last Day / Day1 Ratio (geometric mean)” value ([1]; 135mg QW) was 1.95. The “Tmax, median (min - max)” value ([1]; 135mg QW, Day 1) was 4.0 (4.0-10.0) h, the Tmax ([1]; 150mg QW, Last Day of cycle 1, N=1) was 4.0 h and the “AUC0-168h Last Day / Day1 Ratio (geometric mean)” value ([1]; 200mg QW) was 1.54. The “C48h Last Day / Day1 Ratio” value ([1]; 200mg QW) was 1.49, the “Cmax Last Day / Day1 Ratio (geometric mean)” value ([1]; 200mg QW) was 1.33 and the “Tmax, median (min - max)” value ([1]; 200mg QW, Day 1) was 6.0 (4.0-10.0) h. For the same compound, the “Tmax, median (min - max)” value ([1]; 200mg QW, Last Day of cycle 1) was 6.0 (4.0-24.0) h, the “Tmax, median (min - max)” value ([1]; 250mg QW, Day 1) was 6.0 (4.0-6.0) h and the Tmax ([1]; 250mg QW, Last Day of cycle 1, N=1) was 4.0 h. For the same compound, the “Tmax, median (min - max)” value ([1]; 300mg QW, Day 1) was 4.0 (4.0-6.0) h, the “percent coefficient of variations (CVs) of AUC and Cmax” value ([1]; QW schedule, inter-patient variability) was 12% to 71 and the “Cmax at 200mg QW compared with 60mg QOD” value ([1]; higher at 200mg QW) was “about 2 fold”. It also gave a half-life ([1]; human, plasma, oral, 90 mg) of 71.6 ± 12.2 h, a concentration at 48 h ([1]; human, plasma, oral, 90 mg, C48h Mean ± SD, 90mg QW, Day 1, plasma) of 0.0509 ± 0.0382 µM and a concentration at 48 h ([1]; human, plasma, oral, 90 mg, C48h Mean ± SD, 90mg QW, Last Day of cycle 1, plasma) of 0.0793 ± 0.0337 µM. It also gave a concentration at 48 h ([1]; human, plasma, oral, 90 mg, mean C48h, 90mg QW, multiple dose) of 0.0793 µM, a Tmax ([1]; human, plasma, oral, 135 mg) of 5 h and a half-life ([1]; human, plasma, oral, 135 mg) of 88.9 ± 26.9 h. The concentration at 48 h ([1]; human, plasma, oral, 135 mg, C48h Mean ± SD, 135mg QW, Day 1, plasma) was 0.0903 ± 0.0251 µM, the concentration at 48 h ([1]; human, plasma, oral, 135 mg, mean C48h, 135mg QW, multiple dose) was 0.158 µM and the Tmax ([1]; human, plasma, oral, 150 mg) was 4 to 10 h. For the same compound, the half-life ([1]; human, plasma, oral, 150 mg) was 64.4 h, the AUC(0-t) ([1]; human, plasma, oral, 150 mg, AUC0-168h Mean, 150mg QW, Day 1, plasma, N=2) was 20.7 µM·h and the concentration at 48 h ([1]; human, plasma, oral, 150 mg, C48h, 150mg QW, Last Day of cycle 1, plasma, N=1) was 0.185 µM. It also gave a concentration at 48 h ([1]; human, plasma, oral, 150 mg, C48h Mean, 150mg QW, Day 1, plasma, N=2) of 0.155 µM, a Cmax ([1]; human, plasma, oral, 150 mg, Cmax Mean, 150mg QW, Day 1, plasma, N=2) of 0.337 µM and a Cmax ([1]; human, plasma, oral, 150 mg, Cmax, 150mg QW, Last Day of cycle 1, plasma, N=1) of 0.346 µM. It also gave a concentration at 48 h ([1]; human, plasma, oral, 200 mg, C48h Mean ± SD, 200mg QW, Day 1, plasma) of 0.121 ± 0.0474 µM, a concentration at 48 h ([1]; human, plasma, oral, 200 mg, mean C48h, 200mg QW, multiple dose) of 0.187 µM and a half-life ([1]; human, plasma, oral, 250 mg) of 53.7 h. It also gave a concentration at 48 h ([1]; human, plasma, oral, 250 mg, C48h, 250mg QW, Last Day of cycle 1, plasma, N=1) of 0.0748 µM, a concentration at 48 h ([1]; human, plasma, oral, 250 mg, C48h Mean ± SD, 250mg QW, Day 1, plasma) of 0.103 ± 0.0196 µM and a Cmax ([1]; human, plasma, oral, 250 mg, Cmax, 250mg QW, Last Day of cycle 1, plasma, N=1) of 0.169 µM. It also gave a concentration at 48 h ([1]; human, plasma, oral, 300 mg, C48h Mean, 300mg QW, Day 1, plasma) of 0.253 µM, a Cmax ([1]; human, plasma, oral, 300 mg, mean Cmax after the first dose, 300mg QW cohort) of 0.466 µM and a Cmax ([1]; human, plasma, oral, mean Cmax levels after multiple QW dose administration, 90mg to 250mg QW) of 0.153 to 0.245 µM. The “time of maximum suppression of pThr246 PRAS40 post-MK-2206” value [2] was 6 h, the “mean pThr246 PRAS40 levels, % of baseline levels” value (“mean pThr246 PRAS40 levels, %” for short) ([2]; 3h) was 79.8% and the “mean pThr246 PRAS40 levels, %” value ([2]; 6h) was 79.7%. For the same compound, the “mean pThr246 PRAS40 levels, %” value ([2]; 24h) was 86.9%, the “mean pThr246 PRAS40 levels, %” value ([2]; 48h) was 91.4% and the “mean pThr246 PRAS40 levels, %” value ([2]; 48h, one outlier removed (28 patients), p=0.0019) was 81.9%. For the same compound, the permeability [3] was “high permeability” and the Cmax [4] was 0.365 µM.
